Measurements pooled from the literature.
Compare with care: the assays were run in different laboratories.
Method: competition with immobilised ligand
RPS6KA1 C-terminal kinase domain: Ribosomal protein S6 kinase alpha-1, C-terminal kinase domain (RPS6KA1, Homo sapiens, UniProt Q15418)
RPS6KA1 N-terminal kinase domain: Ribosomal protein S6 kinase alpha-1, N-terminal kinase domain (RPS6KA1, Homo sapiens, UniProt Q15418)

`CN(C)c1ncnc(-c2ccc3nc(Nc4cc(CN5CCN(C(=O)CC(F)(F)F)CC5)ccn4)[nH]c3c2)c1Cl` has a remaining binding of 98% (RPS6KA1 C-terminal kinase domain; cell-free assay; 1 µM).
`O=C(c1ccc(Nc2ncc(Cl)c(-c3ccc(Cl)s3)n2)cc1)N1CCC(N2CCCC2)CC1` has a remaining binding of 72% (RPS6KA1 C-terminal kinase domain; binding; 1 µM).
For `COc1cnc(Nc2cccc(S(N)(=O)=O)c2)nc1N1CCN(c2ccccc2)CC1`, the remaining binding was 83% (RPS6KA1 C-terminal kinase domain; binding; 1 µM).
The remaining binding of `CC(C)CC(=O)N1CCc2nc(-c3ccc(Br)cc3)nc(N(C)Cc3ccccc3)c2C1` is reported as 93% (RPS6KA1 N-terminal kinase domain; cell-free assay; 0.1 µM).
With `O=C(c1ccc(Nc2nccc(-c3cc4ccccc4s3)n2)cc1)N1CCC(N2CCCC2)CC1` the remaining binding was 100% (RPS6KA1 N-terminal kinase domain; binding; 1 µM).
`C[C@@H](c1ccc(-n2cnc3c(N)ncnc32)cc1)N1CCc2nn(C)c(Cc3ccccc3)c2C1=O` gave a remaining binding of 96% (RPS6KA1 N-terminal kinase domain; binding; 0.1 µM).
`CCN1CCN(Cc2ccc(C(=O)Nc3ccc(C)c(Oc4ccc5c(c4)CC(=O)N5)c3)cc2C(F)(F)F)CC1` has a remaining binding of 91% (RPS6KA1 N-terminal kinase domain; binding; 1 µM).
With `C[C@@H]1CCN(c2nccc(-c3cnn4ncccc34)n2)C1` the remaining binding was 47% (RPS6KA1 C-terminal kinase domain; binding; 1 µM).
For `Nc1ncc2c(n1)-c1c([nH]c3ccc(C#CC4CC4)cc13)CCCC2`, the remaining binding was 90% (RPS6KA1 N-terminal kinase domain; binding; 1 µM).
The remaining binding of `O=C(Nc1c[nH]nc1C(=O)NC1CCNCC1)c1cc(F)cc(F)c1` is reported as 100% (RPS6KA1 N-terminal kinase domain; binding; 1 µM).
With `c1cncc(-c2cccc(Nc3nccc(NC4CCCCC4)n3)c2)c1` the remaining binding was 99% (RPS6KA1 C-terminal kinase domain; binding; 10 µM).
For `CN(C)c1ncc(F)c(-c2cnn3ncccc23)n1`, the remaining binding was 100% (RPS6KA1 N-terminal kinase domain; binding; 1 µM).
`CNC(=O)[C@@H]1CC[C@@H](n2c(-c3ccc4cnccc4c3)nc3ccc(C(=O)NCc4cccc(C(N)=O)c4)cc32)C1` has a remaining binding of 100% (RPS6KA1 N-terminal kinase domain; binding; 1 µM).
The remaining binding of `CN(c1nccc(-c2cnn3ncccc23)n1)C1CC1` is reported as 100% (RPS6KA1 C-terminal kinase domain; binding; 1 µM).
`O=C(NCCCN1CCOCC1)c1ccc(Nc2nccc(-c3cc4ccccc4s3)n2)cc1` has a remaining binding of 54% (RPS6KA1 C-terminal kinase domain; binding; 1 µM).
With `O=C(NCc1ncc(C(F)(F)F)cc1Cl)c1ccc2c(c1)C1(CCS(=O)(=O)CC1)[C@H](C1CC1)N2S(=O)(=O)c1ccc(F)cc1` the remaining binding was 100% (RPS6KA1 N-terminal kinase domain; cell-free assay; 1 µM).
With `Cc1cnn2ncc(-c3ccnc(N(C)C)n3)c2c1` the remaining binding was 100% (RPS6KA1 N-terminal kinase domain; binding; 1 µM).
The remaining binding of `COc1cnc(Nc2cccc(S(N)(=O)=O)c2)nc1N1CCN(c2ccccc2)C(=O)C1` is reported as 100% (RPS6KA1 N-terminal kinase domain; binding; 1 µM).
`CN(C)c1nccc(-c2cnn3ncccc23)n1` gave a remaining binding of 100% (RPS6KA1 C-terminal kinase domain; binding; 1 µM).
For `CO[C@@H](C)c1c(Nc2ccc([C@@H](N(C)C(=O)C3CCS(=O)(=O)CC3)C(F)(F)F)cc2)cnc2cc(Cl)nn12`, the remaining binding was 99% (RPS6KA1 C-terminal kinase domain; cell-free assay; 1 µM).
With `COc1ncc2cc3ccccc3nc2c1C#N` the remaining binding was 91% (RPS6KA1 N-terminal kinase domain; cell-free assay; 5 µM).
For `O=C(NCCCN1CCOCC1)c1ccc(Nc2ncc(Cl)c(-c3ccc(Cl)s3)n2)cc1`, the remaining binding was 55% (RPS6KA1 N-terminal kinase domain; binding; 1 µM).
`CCC(=N\O)/C(C)=C/c1ccc(F)cc1` gave a remaining binding of 100% (RPS6KA1 N-terminal kinase domain; cell-free assay; 1 µM).
With `C=CC(=O)N1CCC(C(=O)NCC(=O)N2CCN(c3nc(-c4cnc(N)nc4C(F)F)nc(N4CCOCC4)n3)CC2)CC1` the remaining binding was 100% (RPS6KA1 C-terminal kinase domain; binding; 1 µM).
`FC(F)(F)Oc1cccc(-c2cnc3ccc(-c4ccncc4)nn23)c1` gave a remaining binding of 41% (RPS6KA1 C-terminal kinase domain; binding; 5 µM).
`O=C(N1CCS(=O)(=O)CC1)N1C[C@H](c2ccc(OC(F)(F)F)cc2)C[C@H](c2nc(C3CC3)no2)C1` gave a remaining binding of 100% (RPS6KA1 C-terminal kinase domain; cell-free assay; 1 µM).
For `N[C@@H]1CCN(c2nccc(-c3cnn4ncccc34)n2)C1`, the remaining binding was 100% (RPS6KA1 N-terminal kinase domain; binding; 1 µM).
The remaining binding of `O=C(c1ccc(Nc2ncc(Cl)c(-c3cc4ccccc4s3)n2)cc1)N1CCC(N2CCCC2)CC1` is reported as 82% (RPS6KA1 C-terminal kinase domain; binding; 1 µM).
The remaining binding of `CCS(=O)(=O)c1cc2cc(C[C@@](O)(CC(C)(C)c3ccc(F)cc3C(N)=O)C(F)(F)F)[nH]c2cn1` is reported as 100% (RPS6KA1 N-terminal kinase domain; cell-free assay; 1 µM).
For `O=C(NCC1CCOCC1)c1n[nH]cc1NC(=O)c1c(F)cccc1F`, the remaining binding was 93% (RPS6KA1 N-terminal kinase domain; binding; 1 µM).
`CN(CCCC(F)(F)F)c1nccc(-c2cnn3ncccc23)n1` has a remaining binding of 100% (RPS6KA1 C-terminal kinase domain; binding; 1 µM).
`C[C@@H]1CN(c2cc(-c3n[nH]c4ccc(OC5(C)CC5)cc34)ncn2)C[C@H](C)O1` has a remaining binding of 97% (RPS6KA1 N-terminal kinase domain; cell-free assay; 0.1 µM).
